Source: PMC10985026 (Acta Pharmaceutica Sinica. B, 2023)
Where two headings read alike, the source gives them in different places.

Tests used:
[1] = tested on: L-929; test: MTT cytotoxicity assay, L-929; format: cell-based, murine; settings: read-out: IC50 L-929
Outline: (§1)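 Cells were cultured in DMEM/RPMI-1640/MEM with 10% FBS and 1% penicillin–streptomycin at 37 °C, 5% CO2; Renca medium also had 1 mmol/L sodium pyruvate and 2 mmol/L L-glutamine. Cells at about 50% confluence in 96-well plates were exposed to a concentration series for 48 h (DMSO vehicle). MTT was added for 4 h at 37 °C, formazan dissolved in DMSO, and absorbance read on a plate reader. Results are mean ± SD.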

[2] = tested on: Sam50 and COX II; test: Western blot of Sam50 and COX II; format: cell-based, murine; settings: 4T1, 2 μmol/L, 24 h
Outline: (§2)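 4T1 cells at about 70% confluence in 6-well plates were treated 24 h with test compound or DMSO vehicle. Protein was extracted in RIPA buffer with PMSF and phosphatase inhibitors, immunoblotted, and detected by enhanced chemiluminescence imaging. Sam50/COX II blots: n = 3.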

[3] = tested on: B16F10 (melanoma) cells; test: MTT cytotoxicity assay, B16F10; format: cell-based, murine; settings: read-out: IC50 B16F10
Outline: as §1

[4] = tested on: HUVEC; test: MTT cytotoxicity assay, HUVEC; format: cell-based, human; settings: 48 h, read-out: IC50 HUVEC
Outline: as §1

[5] = tested on: Renca (kidney cancer) cells; test: MTT cytotoxicity assay, Renca; format: cell-based, murine; settings: 48 h, read-out: IC50 Renca
Outline: as §1

[6] = tested on: NLRP3 inflammasome; test: Western blot of NLRP3; format: cell-based, murine; settings: 4T1, 2 μmol/L, 24 h, compared to control group
Outline: as §2

[7] = tested on: 4T1 (breast cancer) cells; test: MTT cytotoxicity assay, 4T1; format: cell-based, murine; settings: 48 h, read-out: IC50 4T1
[8] = tested on: 4T1 subcutaneous tumor; test: Anti-tumor effect in vivo, 4T1 subcutaneous tumor model; set-up: species or system BALB/c mouse; settings: 4T1-bearing BALB/c mice, after 27 days
Outline: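 Subcutaneous 4T1 tumours were grown in female BALB/c mice (6–8 weeks, 18–20 g). At about 50 mm3 on day 7, mice were randomised to five groups: PBS, each parent drug alone, the parent drugs combined, or test compound. Dosing was i.v. every two days, with body weight and tumour volume measured regularly. Main organs and blood were collected at study end for safety assessment.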

[9] = MTT, 48 h, mean ± SD of three experiments
[10] = MTT, mean ± SD of three experiments

| SMILES | IC50 ([1]; Mus musculus, L929, 48 h) [µM] | protein concentrations of Sam50 and COX II [2] | IC50 ([3]; Mus musculus, B16-F10, 48 h) [µM] | IC50 ([4]; Homo sapiens, HUVEC) [µM] | IC50 ([5]; Mus musculus, Renca) [µM] | NLRP3 inflammasome expression upregulation [6] | IC50 ([7]; Mus musculus) [µM] | relative tumor volume versus PBS group [8] | IC50 [1, 9] [µM] | IC50 [3, 9] [µM] | IC50 [4, 10] [µM] | IC50 [5, 10] [µM] | IC50 [7, 10] [µM] |
| --- | --- | --- | --- | --- | --- | --- | --- | --- | --- | --- | --- | --- | --- |
| CC(=O)Nc1ccc(O)cc1 [APAP, Acetaminophen] | 73.3 ± 0.88 | significantly downregulated | > 100 | > 100 | > 100 | approximately 1.2 fold | > 100 | no significant difference | – | – | – | – | – |
| O=C1[O][Pt]2([NH][C@@H]3CCCC[C@H]3[NH]2)[O]C1=O [Oxa, Oxaliplatin] | – | no significant effect | – | – | – | – | – | no significant difference | 44.6 ± 0.93 | 25.9 ± 0.96 | 32.5 ± 2.01 | > 100 | 13.4 ± 0.66 |
